# According to article PMC4201343 (ACS Chemical Biology, 2014):
# Changes are numbered by the printed parent chain. “Also recorded” adds a separate entry of the source.
# Legend:
# NS3h helicase = target: T1, NS3h helicase (Hepatitis C virus genotype 1b, UniProt Q9WMX2); experiment: Molecular beacon-based helicase; format: biochemical, hepatitis C virus genotype 1b (con1); settings: IC50 Helicase (DNA unwinding), Figure 7B, no DTT
# T1 sequence (Q9WMX2 1190-1657 limits assumed): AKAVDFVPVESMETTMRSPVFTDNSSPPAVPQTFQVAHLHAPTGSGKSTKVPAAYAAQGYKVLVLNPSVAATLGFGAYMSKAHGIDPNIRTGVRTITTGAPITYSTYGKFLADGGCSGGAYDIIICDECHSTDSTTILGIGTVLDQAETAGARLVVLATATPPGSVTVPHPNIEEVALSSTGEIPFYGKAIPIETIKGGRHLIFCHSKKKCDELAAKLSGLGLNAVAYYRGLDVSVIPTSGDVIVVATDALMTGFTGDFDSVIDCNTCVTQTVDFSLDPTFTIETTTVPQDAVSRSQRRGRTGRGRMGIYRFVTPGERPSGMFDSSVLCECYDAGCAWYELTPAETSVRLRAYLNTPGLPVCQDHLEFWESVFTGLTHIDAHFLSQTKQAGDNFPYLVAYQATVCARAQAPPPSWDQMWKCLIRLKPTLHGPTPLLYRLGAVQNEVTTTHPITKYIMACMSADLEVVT
# NS3h_1b(con1) C289S = target: T2, NS3h_1b(con1) C289S (Hepatitis C virus genotype 1b, UniProt Q9WMX2, C1315S); experiment: DNA binding, ATP hydrolysis and DNA unwinding assays with C289S NS3h; format: biochemical, hepatitis C virus genotype 1b (con1); settings: DNA binding, ATP hydrolysis, DNA unwinding
# T2 sequence (Q9WMX2 1190-1657 C1315S limits assumed): T1 sequence (Q9WMX2 1190-1657 limits assumed) with C126S
# NS3 ATPase = target: T3, NS3 ATPase (Hepatitis C virus genotype 1b, UniProt Q9WMX2); experiment: ATPase assay; format: biochemical, hepatitis C virus genotype 1b (con1); settings: Figure 7B
# T3 sequence (Q9WMX2 1190-1657 limits assumed): T1 sequence (Q9WMX2 1190-1657 limits assumed)
# NS3h_1b(con1) C279S = target: T4, NS3h_1b(con1) C279S (Hepatitis C virus genotype 1b, UniProt Q9WMX2, C1305S); experiment: DNA binding, ATP hydrolysis and DNA unwinding assays with C279S NS3h; format: biochemical, hepatitis C virus genotype 1b (con1); settings: DNA binding, ATP hydrolysis, DNA unwinding
# T4 sequence (Q9WMX2 1190-1657 C1305S limits assumed): T1 sequence (Q9WMX2 1190-1657 limits assumed) with C116S
# NS3h = target: T5, NS3h (Hepatitis C virus genotype 1b, UniProt Q9WMX2); experiment: ESI mass spectrometry of ebselen-treated NS3h; parameters: species or system hepatitis C virus genotype 1b (con1); settings: 100 μM ebselen, 1 h, RT
# T5 sequence (Q9WMX2 1190-1657 limits assumed): T1 sequence (Q9WMX2 1190-1657 limits assumed)
# In short: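 Con1 NS3h was incubated 1 h at RT with 100 μM test compound in 10 mM ammonium acetate pH 7.5, 1% DMSO. It was dialysed against 10 mM ammonium acetate (three changes) and diluted to 0.15 mg/mL in 50:50 acetonitrile/water, 0.2% formic acid. Nano-ESI Q-TOF, positive mode, 3 kV, 0.7 μL/min, 10 min acquisition, compared with untreated and DMSO-treated protein.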
# HCV NS3h [1] = target: T6, HCV NS3h (Hepatitis C virus genotype 1b, UniProt Q9WMX2); experiment: FP-based binding assay, NS3h displacement from Cy5-rU15 RNA; parameters: species or system hepatitis C virus genotype 1b (con1); settings: IC50 RNA (Cy5-rU15–NS3h complex, RNA:NS3h binding), Figures 1C and 7B titration
# T6 sequence (Q9WMX2 1190-1657 limits assumed): T1 sequence (Q9WMX2 1190-1657 limits assumed)
# In short: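 Con1 NS3h bound to 5′-Cy5-labelled rU15 RNA was titrated with test compound. Polarisation was read with excitation 635 nm and emission 667 nm, G-factor from probe-only wells. Values were normalised to DMSO and positive controls and fit to a concentration–response equation (n = 3). IC50 is the concentration reducing complex polarisation by 50%.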
# E. coli SSB = E. coli SSB (Escherichia coli, UniProt P0AGE0); experiment: FP-based binding assay with SSB in place of NS3h
# Sequence of E. coli SSB (P0AGE0 2-178 limits assumed): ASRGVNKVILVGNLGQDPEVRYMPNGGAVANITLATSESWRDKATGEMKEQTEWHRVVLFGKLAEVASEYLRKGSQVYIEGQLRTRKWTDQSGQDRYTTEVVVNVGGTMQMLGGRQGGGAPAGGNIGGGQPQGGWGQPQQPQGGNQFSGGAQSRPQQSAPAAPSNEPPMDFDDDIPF
# In short: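 Fluorescence polarisation assay with E. coli SSB in place of NS3h, using Cy5-dT15 (or Cy5-rU15 for titrations). Screen compounds were pin-transferred to 100 μM final, 1% DMSO. Excitation 635 nm, emission 667 nm; G-factor from probe-only wells. Percent inhibition was normalised to DMSO and to unlabeled dT20 or 100 μM primuline controls.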
# [2] = target: NS3 protease (scNS3-NS4A) (Hepatitis C virus, UniProt Q9WMX2); experiment: Protease assay; format: biochemical; settings: even at the highest concentrations tested
# In short: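 Full-length single-chain NS3-4A at 10 nM, in kit HCV protease buffer without DTT with 5% DMSO, cleaving a 5-carboxyfluorescein-labelled peptide substrate; fluorescence read at 520 nm. Test compound was run as a 7-point two-fold dilution series from 100 μM, in duplicate.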
# HCV NS3h [3] = target: T6, HCV NS3h; experiment: FP-based binding assay, NS3h displacement from Cy5-dT15 DNA; parameters: species or system hepatitis C virus genotype 1b (con1); settings: for NS3h (% I): percent inhibition of NS3h binding to Cy5-dT15: 100 μM of each compound, 100 µM
# In short: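 Fluorescence polarization with Cy5-dT15 and NS3h: excitation 635 nm; parallel and perpendicular emission read at 667 nm; G-factor taken from probe-only wells. % inhibition normalized to DMSO-only (negative) and 200 nM dT20 or 100 μM primuline (positive) controls. Single-point tests at 100 μM. IC50 is the concentration displacing 50% of NS3h from DNA. Reversibility: 10 μM NS3h preincubated 1 h with test compound, then diluted 100–100 000-fold into Cy5-dT15 and compared with untreated controls.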
# [4] = tested on: HCV genotype 2a isolate (JFH1); settings: 20 μM of each compound; ref Gastaminza et al.[9]; cited from earlier work
smiles,measurement,setting,value
"O=c1c2ccccc2[se]n1-c1ccccc1 [Ebselen, 2-phenyl-1,2-benzisoselenazol-3(2H)-one]",IC50,NS3h helicase,~1 µM
same,sensitivity to ebselen inhibition compared with wild type,NS3h_1b(con1) C289S,neither protein was more or less sensitive
same,IC50,NS3 ATPase,~1 µM
same,sensitivity to ebselen inhibition compared with wild type,NS3h_1b(con1) C279S,neither protein was more or less sensitive
same,number of ebselens bound to NS3h (covalent adducts),NS3h,14
same,IC50,HCV NS3h [1],~1 µM
same,effect on SSB binding to DNA or RNA,"E. coli SSB; Cy5-dT15 or Cy5-rU15, Figure 1D titration",no effect; also recorded: did not inhibit
same,inhibition at 100 µM,E. coli SSB; read-out: SSB (% I): percent inhibition of SSB binding to Cy5-dT15,3%
same,effect on NS3 protease activity (peptide cleavage by full-length NS3),[2],no effect
same,reversibility of NS3h inhibition,"HCV NS3h [3]; 10 μM NS3h treated with 10 μM ebselen for 1 h, then diluted to <0.1 μM ebselen",reversible
same,NS3h (% I): percent inhibition of NS3h binding to Cy5-dT15,HCV NS3h [3],99%
same,NS3h (% I): percent inhibition of NS3h binding to Cy5-dT15,HCV NS3h [3]; listed as ebselen,more than 50%
same,IC50,"HCV NS3h [3]; IC50 DNA (Cy5-dT15–NS3h complex), Figure 1C titration, n = 3",~1 µM
same,reversibility of NS3h inhibition,"HCV NS3h [3]; NS3h incubated with 100 μM ebselen, then dialysis",irreversible
same,HCV (% I): percent inhibition of HCV replication in cells,[4],83%
